Experimental data published in ChEMBL document CHEMBL1132163 (Bioorg Med Chem Lett, 1999).

Key:
[1] = biological target: T1, Cyclin-dependent kinase 1 (Homo sapiens, UniProt P06493); experiment: Inhibition of cyclin-dependent kinase 1 (CDK1) (Not active)
[2] = biological target: T1, Cyclin-dependent kinase 1; experiment: Inhibitory activity against cyclin-dependent kinase 1 (CDK1) was determined
[3] = biological target: Protein kinase C alpha type (Homo sapiens, UniProt P17252); experiment: Inhibition of Protein kinase C alpha
[4] = biological target: T2, Epidermal growth factor receptor (Homo sapiens, UniProt P00533); experiment: Inhibit of epidermal growth factor receptor (EGFR)
[5] = biological target: cAMP-dependent protein kinase (PKA) (Homo sapiens, UniProt P22694+P17612+P22612); experiment: Inhibition of Protein kinase A; format: protein assay
[6] = Inhibition of human bladder carcinoma T24 cell proliferation; format: functional, cell-based, T-24
Outline: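 T24 cells seeded 1.5 x 10^3/well, attached overnight (16-18h), washed with serum-free medium, exposed to serial drug dilutions 4-5 days (≥2-3 control divisions); duplicates per concentration. Fixed 3.3% glutaraldehyde, methylene blue 0.05% stain, eluted 3% HCl, OD 665nm.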

[7] = biological target: T2, Epidermal growth factor receptor; experiment: Inhibition of epidermal growth factor receptor (EGFR) (inactive)

T1 sequence (P06493 whole entry): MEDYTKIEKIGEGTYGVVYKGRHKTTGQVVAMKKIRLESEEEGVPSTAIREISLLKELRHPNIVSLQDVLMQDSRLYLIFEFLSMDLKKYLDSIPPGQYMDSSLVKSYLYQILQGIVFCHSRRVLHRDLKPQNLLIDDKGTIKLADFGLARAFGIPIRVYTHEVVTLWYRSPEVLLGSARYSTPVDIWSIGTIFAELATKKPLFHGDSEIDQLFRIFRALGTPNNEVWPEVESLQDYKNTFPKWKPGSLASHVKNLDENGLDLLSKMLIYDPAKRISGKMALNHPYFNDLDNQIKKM
T2 sequence (P00533 whole entry): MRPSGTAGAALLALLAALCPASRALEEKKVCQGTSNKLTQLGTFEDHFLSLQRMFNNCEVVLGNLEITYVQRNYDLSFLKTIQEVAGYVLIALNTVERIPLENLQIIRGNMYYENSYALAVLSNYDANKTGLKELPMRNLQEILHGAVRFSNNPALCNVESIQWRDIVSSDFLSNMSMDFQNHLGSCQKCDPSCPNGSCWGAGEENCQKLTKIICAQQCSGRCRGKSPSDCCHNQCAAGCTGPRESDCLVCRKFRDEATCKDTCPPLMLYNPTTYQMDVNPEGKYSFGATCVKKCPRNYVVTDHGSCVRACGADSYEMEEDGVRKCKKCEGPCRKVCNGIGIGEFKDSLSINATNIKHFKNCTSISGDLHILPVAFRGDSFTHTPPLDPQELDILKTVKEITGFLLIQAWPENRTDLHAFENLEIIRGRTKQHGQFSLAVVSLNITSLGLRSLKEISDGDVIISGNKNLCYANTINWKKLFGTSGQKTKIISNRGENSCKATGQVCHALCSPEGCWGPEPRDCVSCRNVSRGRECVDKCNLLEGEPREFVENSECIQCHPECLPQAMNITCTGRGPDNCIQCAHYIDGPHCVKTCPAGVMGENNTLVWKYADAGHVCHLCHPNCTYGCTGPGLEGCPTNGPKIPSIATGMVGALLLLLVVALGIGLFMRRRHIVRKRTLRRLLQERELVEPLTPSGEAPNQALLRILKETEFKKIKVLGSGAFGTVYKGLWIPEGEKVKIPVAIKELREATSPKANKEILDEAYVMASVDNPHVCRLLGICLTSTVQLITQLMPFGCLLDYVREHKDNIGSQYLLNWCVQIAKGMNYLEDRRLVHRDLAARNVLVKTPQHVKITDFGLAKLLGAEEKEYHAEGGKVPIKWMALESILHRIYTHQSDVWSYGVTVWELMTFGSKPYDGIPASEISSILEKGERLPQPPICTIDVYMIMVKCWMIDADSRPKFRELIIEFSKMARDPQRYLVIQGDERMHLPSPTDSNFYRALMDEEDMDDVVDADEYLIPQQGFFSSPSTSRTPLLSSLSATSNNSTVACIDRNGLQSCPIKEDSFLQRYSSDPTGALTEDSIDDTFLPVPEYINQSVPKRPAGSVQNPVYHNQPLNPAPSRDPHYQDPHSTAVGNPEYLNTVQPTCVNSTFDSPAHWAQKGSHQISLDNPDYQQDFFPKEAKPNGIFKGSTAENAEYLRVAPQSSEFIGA

| Structure (SMILES) | IC50 [2] | also measured |
| --- | --- | --- |
| CCn1cnc2c(Nc3cccc(C#N)c3)nc(NCCO)nc21 | – | IC50 [1]: Not Active |
| CCn1cnc2c(Nc3ccc(F)cc3)nc(N[C@H]3CC[C@H](N)CC3)nc21 | 31 nM | – |
| CCn1cnc2c(Nc3cccc(F)c3)nc(NCCO)nc21 | 440 nM | – |
| CCn1cnc2c(Nc3cccc(C#N)c3)nc(N[C@H]3CC[C@H](O)CC3)nc21 | 28 nM | – |
| CCn1cnc2c(Nc3cccc(OC)c3)nc(N[C@H]3CC[C@@H](N)CC3)nc21 | 340 nM | – |
| CCn1cnc2c(Nc3ccc(F)cc3)nc(N[C@@H]3CCCC[C@@H]3N)nc21 | 150 nM | – |
| CCn1cnc2c(Nc3cccc(C(F)(F)F)c3)nc(NCCN)nc21 | 700 nM | – |
| CCn1cnc2c(Nc3cccc(F)c3)nc(N[C@H]3CC[C@@H](N)CC3)nc21 | 350 nM | – |
| CCn1cnc2c(Nc3cccc(C(F)(F)F)c3)nc(N[C@H]3CC[C@H](N)CC3)nc21 | 140 nM | – |
| CCn1cnc2c(Nc3ccc(F)cc3)nc(N[C@H]3CC[C@@H](N)CC3)nc21 | 100 nM | – |
| CCn1cnc2c(Nc3cccc(Cl)c3)nc(NCCN)nc21 | 80 nM | IC50 [3]: 31500 nM; IC50 [4]: > 100000 nM; IC50 [5]: 180000 nM; IC50 ([6]; Homo sapiens, T-24): 3160 nM |
| CCn1cnc2c(Nc3cccc(F)c3)nc(N[C@@H]3CCCC[C@@H]3N)nc21 | 250 nM | – |
| CCn1cnc2c(Nc3cccc(C(F)(F)F)c3)nc(N[C@H]3CC[C@@H](N)CC3)nc21 | 290 nM | – |
| CCn1cnc2c(Nc3cccc(F)c3)nc(N[C@H]3CC[C@H](O)CC3)nc21 | 32 nM | – |
| CCn1cnc2c(Nc3ccc(F)cc3)nc(N[C@H]3CC[C@H](O)CC3)nc21 | 40 nM | – |
| CCn1cnc2c(Nc3cccc(OC)c3)nc(N[C@@H]3CCCC[C@@H]3N)nc21 | 230 nM | – |
| CCn1cnc2c(Nc3cccc(C#N)c3)nc(NCCN)nc21 | 560 nM | – |
| CCn1cnc2c(Nc3ccc(F)cc3)nc(NCCN)nc21 [listing 1 of 2 here] | 450 nM | – |
| CCn1cnc2c(Nc3cccc(Cl)c3)nc(N3CCCCC3CO)nc21 (stereo not drawn) | 39 nM | IC50 ([6]; Homo sapiens, T-24): 3650 nM |
| CCn1cnc2c(Nc3cccc(C(F)(F)F)c3)nc(N[C@@H]3CCCC[C@@H]3N)nc21 | 310 nM | – |
| CCn1cnc2c(Nc3cccc(OC)c3)nc(N[C@H]3CC[C@H](N)CC3)nc21 | 160 nM | – |
| CCn1cnc2c(Nc3cccc(C#N)c3)nc(N[C@H]3CC[C@@H](N)CC3)nc21 | 350 nM | – |
| CCn1cnc2c(Nc3cccc(Cl)c3)nc(N[C@H]3CC[C@@H](O)CC3)nc21 | – | IC50 ([6]; Homo sapiens, T-24): 830 nM |
| CCn1cnc2c(Nc3cccc(Cl)c3)nc(N[C@H]3CC[C@H](O)CC3)nc21 | 30 nM | – |
| CCn1cnc2c(Nc3cccc(C#N)c3)nc(N[C@@H]3CCCC[C@@H]3N)nc21 | 350 nM | – |

| Structure (SMILES) | IC50 [2] | also measured |
| --- | --- | --- |
| CCn1cnc2c(Nc3cccc(C(F)(F)F)c3)nc(NCCO)nc21 | – | IC50 [1]: Not Active |
| CCn1cnc2c(Nc3cccc(F)c3)nc(N[C@H]3CC[C@H](N)CC3)nc21 | 150 nM | – |
| CCn1cnc2c(Nc3cccc(OC)c3)nc(NCCN)nc21 | 550 nM | IC50 ([6]; Homo sapiens, T-24): 9900 nM |
| CCn1cnc2c(Nc3cccc(Cl)c3)nc(N3CCC[C@@H]3CO)nc21 | 80 nM | IC50 [7]: Not Active; IC50 [3]: 38500 nM; IC50 [5]: > 500000 nM; IC50 ([6]; Homo sapiens, T-24): 6710 nM |
| CCn1cnc2c(Nc3cccc(Cl)c3)nc(NCCO)nc21 | 330 nM | IC50 ([6]; Homo sapiens, T-24): 17500 nM |
| CCn1cnc2c(Nc3ccc(F)cc3)nc(NCCO)nc21 | 380 nM | – |
| CCn1cnc2c(Nc3cccc(Cl)c3)nc(N[C@H]3CC[C@H](N)CC3)nc21 | 39 nM | – |
| CCn1cnc2c(Nc3cccc(OC)c3)nc(N[C@H]3CC[C@H](O)CC3)nc21 | 90 nM | – |
| CCn1cnc2c(Nc3cccc(C(F)(F)F)c3)nc(N[C@H]3CC[C@H](O)CC3)nc21 | 28 nM | – |
| CCn1cnc2c(Nc3cccc(Cl)c3)nc(N[C@H]3CCC[C@@H](N)C3)nc21 | 120 nM | IC50 [3]: 6000 nM; IC50 [5]: 150000 nM; IC50 ([6]; Homo sapiens, T-24): 1500 nM |
| CCn1cnc2c(Nc3cccc(Cl)c3)nc(N3CCC[C@@H]3CN)nc21 | 41 nM | IC50 ([6]; Homo sapiens, T-24): 2350 nM |
| CCn1cnc2c(Nc3ccc(OC)cc3)nc(NCCN)nc21 | 550 nM | – |
| CCn1cnc2c(Nc3cccc(OC)c3)nc(NCCO)nc21 | 1000 nM | – |
| CCn1cnc2c(Nc3cccc(C#N)c3)nc(N[C@H]3CC[C@H](N)CC3)nc21 | 85 nM | – |
| CCn1cnc2c(Nc3cccc(F)c3)nc(NCCN)nc21 [listing 1 of 2 here] | 600 nM | – |
| CCn1cnc2c(Nc3cccc(C(F)(F)F)c3)nc(NCCN)nc21.Cl | 700 nM | IC50 [3]: 50000 nM; IC50 [4]: > 10000 nM; IC50 [5]: 500000 nM; IC50 ([6]; Homo sapiens, T-24): 6080 nM |
| CCn1cnc2c(Nc3cccc(F)c3)nc(NCCN)nc21 [listing 2 of 2 here] | 600 nM | IC50 ([6]; Homo sapiens, T-24): 6500 nM |
| CCn1cnc2c(Nc3ccc(F)cc3)nc(NCCN)nc21 [listing 2 of 2 here] | 450 nM | IC50 ([6]; Homo sapiens, T-24): 8300 nM |
| CCn1cnc2c(Nc3cccc(C#N)c3)nc(NCCN)nc21.Cl | 560 nM | IC50 [3]: 78000 nM; IC50 [4]: > 10000 nM; IC50 [5]: > 500000 nM; IC50 ([6]; Homo sapiens, T-24): 5240 nM |
| CCn1cnc2c(Nc3cccc(Cl)c3)nc(N[C@H]3CC[C@@H](N)CC3)nc21 (stereo in doubt) | 140 nM | – |
| CCn1cnc2c(Nc3cccc(Cl)c3)nc(N[C@@H]3CCCC[C@@H]3N)nc21 (stereo in doubt) | 31 nM | – |
| CCn1cnc2c(Nc3cccc(Cl)c3)nc(N[C@@H]3CCCC[C@@H]3N)nc21 (stereo in doubt; 12) | 110 nM | IC50 [3]: 30000 nM; IC50 [4]: 2000 nM; IC50 [5]: 335000 nM; IC50 ([6]; t-24): 1350 nM |
| CCn1cnc2c(Nc3cccc(Cl)c3)nc(N[C@@H]3CCCC[C@@H]3N)nc21 (stereo in doubt; 13) | 25 nM | IC50 [3]: 13500 nM; IC50 [4]: 5100 nM; IC50 [5]: 150000 nM; IC50 ([6]; t-24): 480 nM |
| CCn1cnc2c(Nc3cccc(Cl)c3)nc(N[C@H]3CC[C@@H](N)CC3)nc21 (stereo in doubt; 15) | 39 nM | IC50 ([6]; Homo sapiens, T-24): 540 nM |
